Reference: ChEMBL document CHEMBL4513216, “Probing the Open Global Health Chemical Diversity Library for Multistage-Active Starting Points for Next-Generation Antimalarials” (ACS Infect Dis, 2020)

experiment: Toxicity liver stage against HepG2, at 10uM; type: cell-based; parameters: test concentration 10 uM, cell line HepG2-A16-CD81EGFP; settings: human, HepG2-A16-CD81EGFP cells; read-out: INHIBITION
Method in brief: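 Uninfected HepG2-A16-CD81EGFP cells, 3 × 10^3 per well, 1536-well, plated on prespotted compound at 10 μM final, parasite-free screening media added to match infected plates; puromycin 10 μM positive, DMSO 0.5% negative; run in parallel with 48 h PbLuc assay at 37 °C, 5% CO2; viability by CellTiter-Glo luminescence, normalized to controls.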

Row | SMILES | cytotoxicity at 10 µM [%]
1 | Cc1ccsc1C(=O)NC1CCS(=O)(=O)c2ccccc21 (stereo not given) | 2.93
2 | CC(=O)N1CC[C@H](c2nc3cc(F)ccc3o2)C1 | 0.835
3 | CC(C)(C)CN[C@@H]1CO[C@H](CNC(=O)Nc2ccccc2)[C@H]1O | 6.98
4 | O=C(NC[C@H]1C[C@@H]2CCN1C[C@@H]2CN1CCOCC1)Nc1ccsc1 | 1.03
5 | CN(C)C(=O)CN1CCC2(CC1)CC(=O)c1ccc3ccccc3c1O2 | 6.17
6 | COC(=O)CN1Cc2cc3c(cc2NCCC1=O)OCO3 | -8.1
7 | CC(C)COC(=O)N1CC(=O)N(CCc2ccccc2)CC(O)C1 (stereo not given) | -16.6
8 | O=S(=O)(NCC1(O)CCOCC1)c1c(F)cccc1F | -4.97
9 | CC(=O)N(C)CC(=O)Nc1cnc(-n2ccnc2)nc1 | -9.69
10 | O=C(Cn1ccc2ccccc21)N1CCC(Oc2cnccn2)CC1 | 4.61
11 | O=C(Cn1c(=O)oc2ccccc21)NCC1(O)CCc2ccccc2C1 (stereo not given) | 5.37
12 | COCC(=O)N1CC2(CCN(c3ccccc3)C2)C1 | 10.1
13 | CC(C)NC(=O)[C@H]1C[C@@H]2[C@@H](C1)OCCN2Cc1ccncc1 | 6.62
14 | c1ccc(CN2CCN3C[C@H](Oc4cccnc4)C[C@H]3C2)nc1 | 6.59
15 | CC(C)Nc1ccc2nc(C3CCNCC3)nn2c1 | -6.75
16 | COCC(=O)N1CCC2(CC1)CC(c1cnn(C)c1)C(=O)N2 (stereo not given) | 7.25
17 | COCc1nc2nc(O)c3c(n2n1)NC(=O)CC3c1ccc(SC)cc1 (stereo not given) | 1.22
18 | COc1ccc(C2=C(C)C(N3CCc4ccccc43)=NS2(=O)=O)cc1 | -4.66
19 | CCn1cc(S(=O)(=O)N2CCN(S(=O)(=O)c3ccc(Br)s3)CC2)cn1 | 6.24
20 | Fc1cccc(Cc2cncc(C3CCCN3C3CCOCC3)n2)c1 (stereo not given) | -0.685
21 | Cc1ccnn1CCNC(=O)C1CCN(S(=O)(=O)c2ccc(F)cc2)C1 (stereo not given) | -32
22 | Cc1noc2nc(C3CCCN(Cc4cccnc4)C3)cc(C(F)F)c12 (stereo not given) | -30.3

Row | SMILES | cytotoxicity at 10 µM [%]
23 | Cc1cc(-c2cnc(NC3CCCC3)nc2-c2ccoc2)on1 | -20.9
24 | Cc1ccc([C@]2(O)CC[C@H]3CN(Cc4cccnc4)C[C@H]32)nc1 | -12.6
25 | COc1ccc(OC)c(CN2CCC(c3cc(O)nc(C)n3)C2)c1 (stereo not given) | -15
26 | CCc1nnsc1C(=O)NCc1nnc2n1CCCCC2 | 0.136
27 | O=C(CCCc1nc2ccccc2[nH]1)N1CCCC1c1ccccn1 (stereo not given) | 0.219
28 | COc1cc(C(C)=O)ccc1OCC(=O)c1cccn1C | 13.6
29 | CC(C)COCCNC1CCN(c2ccccn2)CC1 | -2.12
30 | Cc1csc(N(C)C(=O)C2CC(=O)N(c3ccccc3Cl)C2)n1 (stereo not given) | 11.8
31 | Cc1nnc(CN(C)CC(=O)N2CCCN(C3CCCC3)CC2)n1C | 7.1
32 | O=C(CNc1cc(-n2cnnn2)ccc1F)Nc1ccccc1Cl | 11.7
33 | O=C(NCCCN1CCOCC1)c1ccc(-c2ccccc2)[nH]c1=O | -2.48
34 | COc1c(CNCc2ccc(CN3CCOCC3)cc2)c(C)nn1C | -11.8
35 | CN(C)C(=O)C1CCN(c2cncc(-n3cccn3)n2)CC1 | -10.9
36 | CN(CC(=O)Nc1ccncc1)CC1CCCN1c1cccnn1 (stereo not given) | -2.01
37 | CCN(CC1CN(Cc2nccn2CC)CCO1)c1cccnn1 (stereo not given) | -0.31
38 | COc1ccccc1OCC(=O)Nc1ncccc1C | 0.464
39 | CCc1noc(C(C)N(C)CC(=O)Nc2cccc(C)c2C)n1 (stereo not given) | 6.35
40 | Cc1ccc(S(=O)(=O)NCCCN2CCC(O)CC2)c(F)c1 | 4.24
41 | CC(C)NC(=O)CNC(=O)OC(C)(C)C | 9.39
42 | CCN(C(=O)c1cc(C)nc2ccccc12)C1CC(=O)NC1=O (stereo not given) | 3.04
43 | CC1(C)CN(CC(F)(F)F)CCN1CC(=O)N1CCCCC1 | 13.2
44 | COCCCSc1ccc(NC(=O)Nc2cn[nH]c2)cc1 | 2.54

Row | SMILES | cytotoxicity at 10 µM [%]
45 | CC(NC(=O)Nc1ccc(-n2cncn2)cc1)C(=O)NC(C)(C)C (stereo not given) | 3.92
46 | CC(C(=O)N1CCCCC1)N1CCN(c2nccs2)CC1 (stereo not given) | 22.1
47 | Cc1ccc(S(=O)(=O)N2CCN(C)c3ccncc32)cc1F | 9.21
48 | CCC(C)NS(=O)(=O)Cc1cccc(NC(=O)c2ccc[nH]2)c1 (stereo not given) | 15.5
49 | CN1CCCN(C(=O)c2nc3c(o2)CN(S(C)(=O)=O)C3)CC1 | -117
50 | CC(C)CCC(=O)N1C[C@H]2CCN[C@H]2C1 | 2.82
51 | CCOc1ncnc2c1CCN(S(=O)(=O)c1ccccc1)CC2 | -110
52 | CCOCC1CN(S(=O)(=O)CC)Cc2nn(C)cc21 (stereo not given) | -111
53 | Cn1cccc1C(=O)N1C[C@@H](OCc2cccnc2)[C@H]2OCCC[C@H]21 | 7.06
54 | CC(=O)Nc1nc2c(s1)C1(CCCC1)Nc1ccccc1S2 | -9.99
55 | CN1CCCN(c2nccc(-c3c[nH]c4ccc(Br)cc34)n2)CC1 | -9.99
56 | CCOc1ccc(-c2ccnc(COc3ccccc3)n2)cc1C(=O)O | -1.84
57 | Cc1nc2cc(NC(=O)Cn3ncc(N4CCCC4)cc3=O)ccc2s1 | 2.01
58 | Cc1nc(N(C)C)nc(N(C)CCc2ccncc2)c1C | 1.37
59 | CO[C@H]1C[C@@H](O)C12CCN(Cc1nc(C(F)(F)F)no1)CC2 | -4.7
60 | C[C@@H]1CN(CCC(=O)NCc2ccccc2Cl)CC[C@@]1(O)C1CCC1 | -3.21
61 | COc1ccc(C(O)C(=O)N2CCC(c3nccn3C(C)C)CC2)cc1 (stereo not given) | -0.355
62 | CCS(=O)(=O)c1ncc(CN2CCOCC2)n1CCCc1ccccc1 | 7.57
63 | C=C(C)COc1ccccc1C(=O)NCCc1cc(O)nc(C)n1 | -0.355
64 | COCc1noc(Cn2c(C)cc(C(F)(F)F)cc2=O)n1 | 2.65
65 | O=C(c1ccc(S(=O)(=O)NCc2ccon2)cc1)N1CCNCC1 | 2.59
66 | COCCCN1CC2(CCN(Cc3cc(C(C)C)no3)CC2)CC1=O | -3.79

Row | SMILES | cytotoxicity at 10 µM [%]
67 | CCC(O)c1nc2c([nH]1)CC(C)(C)CNC2=O (stereo not given) | 9.55
68 | CCCN(Cc1nccn1C)C(=O)c1cnn[nH]1 | -1.21
69 | Cc1cc(N2CCC(n3cc(CCCO)nn3)CC2)ccn1 | 3.6
70 | Cc1cccc2cc(C(=O)N3CCN(S(=O)(=O)N(C)C)CC3)n(C)c12 | 7.39
71 | CCn1cc(-c2n[nH]c(=O)n2-c2ccc(OC)c(OC)c2)c(C)n1 | -9.91
72 | CCc1cn[nH]c1C1CCCN(C(=O)c2cc(C#N)c(=O)[nH]c2C)C1 (stereo not given) | -1.3
73 | COc1ccccc1Oc1ncccc1CNC(=O)C1COC(=O)N1 (stereo not given) | -6.01
74 | Cc1cc(NCCS(C)(=O)=O)nc2cc3c(cc12)CCC3 | 8.05
75 | Cc1nn(C)cc1CNCc1ccc(N(C)C)cc1 | -11.9
76 | Cc1nc(CN2CCCC(NCc3ccc4ccccc4c3)C2)no1 (stereo not given) | -0.375
77 | CCc1noc(CNc2ccc(C(=O)N3CCCC3)cc2C)n1 | -8.25
78 | Cc1ccc(-c2nc(C(=O)NCC3CCOC3)cs2)cc1 (stereo not given) | -8.32
79 | O=C(C1CCOC1)N1CCN(Cc2ccc3c(c2)CCO3)CC1 (stereo not given) | 0.28
80 | OCCn1nccc1C1CCN(CCOc2ccccc2)CC1 | -0.121
81 | O=C1COc2cc(C(=O)NS(=O)(=O)c3ccc(F)c(F)c3)ccc2N1 | -2.34
82 | O=C(c1csc(-c2ncccn2)n1)N1CCCC1Cn1cccn1 (stereo not given) | 0.533
83 | CC(C)(C)C(=O)NCCC(=O)N1CCC(Nc2cccnn2)CC1 | -4.11
84 | O=C(c1ccc(N2CCOCC2)cc1)N1CCCC(n2ccnc2)C1 (stereo not given) | -6.78
85 | COc1cc(/C=C/c2ncc(C(=O)O)s2)cc(Cl)c1OC | 8.01
86 | Cc1cnc(C(=O)N2CCCC(n3cncn3)C2)cn1 (stereo not given) | -2.97
87 | COc1cccc(S(=O)(=O)CCNC2CCc3ncnn3C2)c1 (stereo not given) | 2.53
88 | CCn1cc(CN2CCCN(C(=O)c3ccoc3)CC2)cn1 | -18.8

Row | SMILES | cytotoxicity at 10 µM [%]
89 | CCc1nccn1C1CCCN(C(=O)c2ccc3nncn3c2)C1 (stereo not given) | -12.7
90 | Cc1nc(C)n(CC2CCCN(CCOc3cccc(C#N)c3)C2)n1 (stereo not given) | -6.53
91 | CCc1c(C(=O)NCC(=O)OCC2CC2)cnn1-c1ccc(C)cc1 | -3.81
92 | O=C(c1cccc(OC2CCCC2)c1)N1CCCC(n2cncn2)C1 (stereo not given) | -10.3
93 | Cc1ccc(-c2nc(CNCC3CN(C)CCO3)cs2)o1 (stereo not given) | -9.16
94 | CN1CCC/C1=N\S(=O)(=O)c1ccc(NC(=O)c2ccc(F)cc2)cc1 | -4.84
95 | Cc1cnn(CC2CCCN2Cc2nccn2C)c1 (stereo not given) | 3.54
96 | O=C(NCC(O)CN1CCc2ccccc2C1)Nc1cccnc1 (stereo not given) | 3.2
97 | CC(C)c1nc(C2CCCN(C(=O)c3ccc4[nH]cnc4c3)C2)no1 (stereo not given) | -3.87
98 | CCOc1ccc(CC(CNC(=O)c2ccoc2)C(N)=O)cc1 (stereo not given) | 5.37
99 | Cc1noc(C2CCCN(C(=O)c3ccc(Br)cc3F)C2)n1 (stereo not given) | -8.06
100 | CCOC[C@H]1CC[C@H]2[C@H](CCN2C(=O)c2ccncc2F)O1 | -6.96
101 | Cc1nnc(N2CC[C@H](OCC3CC3)[C@@H](Cc3ccccc3)C2)s1 | 5.25
102 | CN(C)CCN1CCC2(CC1)CN(Cc1cccnc1)C(=O)CO2 | -106
103 | COc1ncccc1CN1C[C@H]2CCN(c3ccc(C)nn3)C[C@H]2C1 | 4.59
104 | Cn1cc(-c2ncc3c(c2C(=O)O)CCN(Cc2ccco2)C3)cn1 | 6.15
105 | CS(=O)(=O)NCc1cnc2n1CCN(Cc1ccccn1)CC2 | 8.85
106 | O=C(NCc1ccccn1)[C@H]1COC[C@H]2CN(c3ncccn3)C[C@H]21 | 9.19
107 | Cc1nc(CN2CCN(CC3CCOC3)Cc3cccnc32)cs1 (stereo not given) | 11
108 | Cc1nc(CN2Cc3nccn3CC(COCC3CC3)C2)cs1 (stereo not given) | 11.3
109 | CC(C)N1CCOCC2(CN(Cc3cccs3)CCO2)C1 (stereo not given) | 3.71
110 | Cc1noc(C)c1CN1C[C@H]2CN(Cc3cccc(F)c3)C[C@H]2C1 | -114
